Experimental data: the RNAGym collection of RNA variant scans (doi:10.1038/s41586-018-0170-7)

B1: tRNA (parent)
chain: GUUCCGUUGGCGUAAUGGUAACGCGUCUCCCUCCUAAGGAGAAGACUGCGGGUUCGAGUCCCGUACGGAACG

Variants of: B1
Assay: yeast fitness, log relative to wild type (ln ratio); higher = fitter; tRNA-Arg(CCU), competitive growth, 37 C, 1 M NaCl
How it was run: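 Variants were counted by 125 bp paired-end Illumina sequencing after pools of a combinatorial tRNA-Arg(CCU) library, held on a HIS3 centromeric plasmid in BY4742 lacking the chromosomal gene, grew ~6.5 generations (~26.5 h) in SC-HIS 1M NaCl at 37 °C. Each genotype's fitness is the natural log of its generations relative to the wild type's. Generations were OD-scaled log2 output/input frequencies, inverse-variance weighted over replicates.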

Row | Variant | yeast fitness (ln)
1 | GUUCCGUUGGCGUAAUGGUAACGCGUCUCCCUCCUAAGGAGAAGAUUGCGGGUUCGAGUCCCGUAUGGAAUG [C46U C66U C71U] | -0.0591
2 | GUUCCUUUGGCGUAAUGGUAACGCGUCUCCCUCCUAAGGAGAAGAUUGCGGGUUCGAGUCCCGUACGGGGCG [G6U C46U A69G A70G] | -0.158
3 | AUUCCUUUGGCGUAAUGGUAACGCGUCUCCCUCCUAAGGAGAAGAUUGCGGGUUCGAGUCCCGUAUGGAAUG [G1A G6U C46U C66U C71U] | -0.057
4 | GGUCCGUUGGCGUAAUGGUAACGCGUCUCCCUCCUAAGGAGACGACUGCGGGUUCGAGUCCCGUAAGGAGUG [U2G A43C C66A A70G C71U] | -0.237
5 | GUUCCUUUGGCGUAAUGGUAACGCGUCUCCCUCCUAAGGAGAAGAUUGCGGGUUCGAGUCCCGUAUGGGUUG [G6U C46U C66U A69G A70U C71U] | -0.434
6 | ACUCCGUUGGCGUAAUGGUAACGCGUUUCCCUCCUAAGGAGACGACUGCGGGUUCGAGUCCCGUACGGGGUG [G1A U2C C27U A43C A69G A70G C71U] | -0.0597
7 | ACUCCAUUGGCGUAAUGGUAACGCGUUUCCCUCCUAAGGAGACGAUUGCGGGUUCGAGUCCCGUAUGGGUCG [G1A U2C G6A C27U A43C C46U C66U A69G A70U] | -0.416
8 | GUUCCAUUGGCGUAAUGGUAACGCGUUUCCCUCCUAAGGAGAAGAUUGCGGGUUCGAGUCCCGUACGGAGCG [G6A C27U C46U A70G] | -0.132
9 | GUUCCUUUGGCGUAAUGGUAACGCGUCUCCCUCCUAAGGAGACGACUGCGGGUUCGAGUCCCGUAUGGGGCG [G6U A43C C66U A69G A70G] | -0.333
10 | AUUCCAUUGGCGUAAUGGUAACGCGUCUCCCUCCUAAGGAGAAGAUUGCGGGUUCGAGUCCCGUAUGGAUUG [G1A G6A C46U C66U A70U C71U] | -0.0831
11 | ACUCCGUUGGCGUAAUGGUAACGCGUCUCCCUCCUAAGGAGACGAUUGCGGGUUCGAGUCCCGUACGGAGUG [G1A U2C A43C C46U A70G C71U] | -0.00628
12 | GGUCCAUUGGCGUAAUGGUAACGCGUUUCCCUCCUAAGGAGACGACUGCGGGUUCGAGUCCCGUAAGGGGCG [U2G G6A C27U A43C C66A A69G A70G] | -0.368
13 | AUUCCAUUGGCGUAAUGGUAACGCGUUUCCCUCCUAAGGAGAAGAUUGCGGGUUCGAGUCCCGUAUGGAGUG [G1A G6A C27U C46U C66U A70G C71U] | -0.21
14 | GCUCCUUUGGCGUAAUGGUAACGCGUCUCCCUCCUAAGGAGAAGACUGCGGGUUCGAGUCCCGUAAGGAGCG [U2C G6U C66A A70G] | -0.0114
15 | GUUCCAUUGGCGUAAUGGUAACGCGUUUCCCUCCUAAGGAGAAGACUGCGGGUUCGAGUCCCGUACGGAAUG [G6A C27U C71U] | -0.204
16 | GCUCCGUUGGCGUAAUGGUAACGCGUCUCCCUCCUAAGGAGACGACUGCGGGUUCGAGUCCCGUAAGGAGUG [U2C A43C C66A A70G C71U] | -0.11
17 | AGUCCGUUGGCGUAAUGGUAACGCGUUUCCCUCCUAAGGAGAAGACUGCGGGUUCGAGUCCCGUAUGGAUUG [G1A U2G C27U C66U A70U C71U] | -0.365
18 | GCUCCGUUGGCGUAAUGGUAACGCGUCUCCCUCCUAAGGAGACGAUUGCGGGUUCGAGUCCCGUACGGGGUG [U2C A43C C46U A69G A70G C71U] | -0.00607
19 | AUUCCGUUGGCGUAAUGGUAACGCGUUUCCCUCCUAAGGAGAAGAUUGCGGGUUCGAGUCCCGUACGGAUUG [G1A C27U C46U A70U C71U] | -0.178

Row | Variant | yeast fitness (ln)
20 | ACUCCGUUGGCGUAAUGGUAACGCGUCUCCCUCCUAAGGAGACGACUGCGGGUUCGAGUCCCGUAAGGAUUG [G1A U2C A43C C66A A70U C71U] | -0.285
21 | GGUCCGUUGGCGUAAUGGUAACGCGUUUCCCUCCUAAGGAGAAGACUGCGGGUUCGAGUCCCGUACGGGGUG [U2G C27U A69G A70G C71U] | -0.178
22 | GGUCCGUUGGCGUAAUGGUAACGCGUCUCCCUCCUAAGGAGACGACUGCGGGUUCGAGUCCCGUACGGGAUG [U2G A43C A69G C71U] | -0.163
23 | GUUCCGUUGGCGUAAUGGUAACGCGUUUCCCUCCUAAGGAGACGAUUGCGGGUUCGAGUCCCGUAUGGGGUG [C27U A43C C46U C66U A69G A70G C71U] | -0.18
24 | ACUCCUUUGGCGUAAUGGUAACGCGUUUCCCUCCUAAGGAGAAGACUGCGGGUUCGAGUCCCGUACGGAGUG [G1A U2C G6U C27U A70G C71U] | -0.212
25 | GUUCCGUUGGCGUAAUGGUAACGCGUUUCCCUCCUAAGGAGACGAUUGCGGGUUCGAGUCCCGUAAGGAAUG [C27U A43C C46U C66A C71U] | -0.173
26 | GCUCCAUUGGCGUAAUGGUAACGCGUCUCCCUCCUAAGGAGAAGACUGCGGGUUCGAGUCCCGUACGGAAUG [U2C G6A C71U] | -0.0812
27 | AGUCCAUUGGCGUAAUGGUAACGCGUUUCCCUCCUAAGGAGACGAUUGCGGGUUCGAGUCCCGUACGGAUUG [G1A U2G G6A C27U A43C C46U A70U C71U] | -0.307
28 | GGUCCUUUGGCGUAAUGGUAACGCGUCUCCCUCCUAAGGAGACGACUGCGGGUUCGAGUCCCGUAAGGGGCG [U2G G6U A43C C66A A69G A70G] | -0.256
29 | GUUCCGUUGGCGUAAUGGUAACGCGUUUCCCUCCUAAGGAGACGAUUGCGGGUUCGAGUCCCGUAUGGAAUG [C27U A43C C46U C66U C71U] | -0.253
30 | GCUCCUUUGGCGUAAUGGUAACGCGUCUCCCUCCUAAGGAGACGACUGCGGGUUCGAGUCCCGUAUGGAGUG [U2C G6U A43C C66U A70G C71U] | -0.172
31 | GUUCCUUUGGCGUAAUGGUAACGCGUCUCCCUCCUAAGGAGACGAUUGCGGGUUCGAGUCCCGUAAGGGUCG [G6U A43C C46U C66A A69G A70U] | -0.113
32 | AGUCCGUUGGCGUAAUGGUAACGCGUCUCCCUCCUAAGGAGAAGACUGCGGGUUCGAGUCCCGUAAGGAUCG [G1A U2G C66A A70U] | -0.0922
33 | GUUCCAUUGGCGUAAUGGUAACGCGUCUCCCUCCUAAGGAGACGACUGCGGGUUCGAGUCCCGUACGGGGCG [G6A A43C A69G A70G] | -0.26
34 | AGUCCAUUGGCGUAAUGGUAACGCGUUUCCCUCCUAAGGAGACGAUUGCGGGUUCGAGUCCCGUACGGGGCG [G1A U2G G6A C27U A43C C46U A69G A70G] | -0.382
35 | GUUCCAUUGGCGUAAUGGUAACGCGUCUCCCUCCUAAGGAGAAGACUGCGGGUUCGAGUCCCGUAAGGAAUG [G6A C66A C71U] | -0.0747
36 | AGUCCAUUGGCGUAAUGGUAACGCGUCUCCCUCCUAAGGAGAAGAUUGCGGGUUCGAGUCCCGUAUGGGUCG [G1A U2G G6A C46U C66U A69G A70U] | -0.383
37 | AGUCCUUUGGCGUAAUGGUAACGCGUUUCCCUCCUAAGGAGAAGACUGCGGGUUCGAGUCCCGUAUGGGGCG [G1A U2G G6U C27U C66U A69G A70G] | -0.333
